Active and inactive are the calls of the source. The calls are words filed in the database; no cut-off is given here.
Columns and labels:
[1] = biological target: Dual specificity tyrosine-phosphorylation-regulated kinase 1A (Homo sapiens) (UniProt Q13627); experiment: Inhibition of DYRK1a at 10 uM
[2] = biological target: RAF proto-oncogene serine/threonine-protein kinase (Homo sapiens) (UniProt P04049); experiment: Inhibition of […] phosphorylation in human U937 cells 1 to 10 uM after 1 hr by Western blot analysis; assay type: cell-based; conditions: U-937
How it was run: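 U937 cells at 5 × 10^5/mL were exposed to compound for 1 h, then sonicated in SDS/DTT sample buffer with protease inhibitors plus 1 mM orthovanadate and pyrophosphate, and boiled 5 min. Blots were blocked in 5% milk, probed with primary antibody overnight at 4 °C and 1:2000 HRP secondary, and read by chemiluminescence. α-Tubulin reprobe served as loading control. Blots shown represent one of three experiments.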

U-937 [3] = experiment: Induction of apoptosis in human U937 cells assessed as necrotic cells at 10 uM after 18 hrs by annexinV-propidium iodide staining-based flow cytometric analysis (reference value: 0.7%); assay type: functional
DU-145 [4] = experiment: Induction of apoptosis in human DU145 cells assessed as necrotic cells at 20 uM after 24 hrs by annexinV-propidium iodide staining-based flow cytometric analysis (reference value: 2.1%); assay type: functional
[5] = biological target: Fibroblast growth factor receptor 1 (Homo sapiens) (UniProt P11362); experiment: Inhibition of FGFR1 at 10 uM
Fibroblast growth factor receptor 1 (Homo sapiens), sequence (P11362 22-822 limits assumed): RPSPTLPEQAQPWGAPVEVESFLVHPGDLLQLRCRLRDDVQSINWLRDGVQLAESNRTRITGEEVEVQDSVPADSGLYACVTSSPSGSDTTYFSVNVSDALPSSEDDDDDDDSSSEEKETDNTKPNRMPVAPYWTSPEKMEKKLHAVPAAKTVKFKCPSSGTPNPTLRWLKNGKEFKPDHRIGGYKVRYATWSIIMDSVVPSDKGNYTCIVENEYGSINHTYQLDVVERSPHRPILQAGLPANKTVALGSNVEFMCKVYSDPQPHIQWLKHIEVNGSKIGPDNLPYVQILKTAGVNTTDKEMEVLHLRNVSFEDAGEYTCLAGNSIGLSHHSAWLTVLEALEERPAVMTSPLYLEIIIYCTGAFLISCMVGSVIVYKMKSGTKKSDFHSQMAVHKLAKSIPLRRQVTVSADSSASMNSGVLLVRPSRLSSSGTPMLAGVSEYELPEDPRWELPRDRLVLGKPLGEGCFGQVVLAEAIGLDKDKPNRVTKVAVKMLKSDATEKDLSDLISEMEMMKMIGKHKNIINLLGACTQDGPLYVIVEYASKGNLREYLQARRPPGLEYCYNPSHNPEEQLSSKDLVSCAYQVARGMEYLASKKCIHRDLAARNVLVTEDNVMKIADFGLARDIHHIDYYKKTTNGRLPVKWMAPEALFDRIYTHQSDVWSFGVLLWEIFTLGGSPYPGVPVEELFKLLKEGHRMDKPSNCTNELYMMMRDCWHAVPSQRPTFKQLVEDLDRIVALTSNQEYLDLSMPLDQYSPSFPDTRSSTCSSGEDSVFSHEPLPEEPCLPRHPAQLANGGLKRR

[6] = biological target: Proto-oncogene tyrosine-protein kinase Src (Homo sapiens) (UniProt P12931); experiment: Inhibition of SRC at 10 uM
U-937 [7] = experiment: Cell cycle arrest in human U937 cells assessed as sub-diploid apoptotic fraction at 10 uM after 24 hrs by propidium iodide staining-based flow cytometric analysis; assay type: functional
How it was run: (§1)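 Cells cultured in RPMI 1640 with 10% FBS and treated 24 h at the indicated concentrations. Stained with propidium iodide for 4 h at 4 °C in the dark. Flow cytometry gave the percentage of cells in G₀/G₁, S, G₂/M and sub-G₁ phases.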

U-937 [8] = experiment: Growth inhibition of human U937 cells after 24 hrs by MTS assay; assay type: functional, cell-based; conditions: U-937, 24 h
How it was run: (§2)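 Cells in RPMI 1640 with 10% heat-inactivated FBS, seeded 2 × 10⁴ cells/well and exposed 24 h. MTS reagent added, then 1 h further incubation at 37 °C, 5% CO₂. Formazan absorbance read at 490 nm. Viability expressed as percentage of untreated controls.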

PC-3 = experiment: Growth inhibition of human PC3 cells after 24 hrs by MTS assay; assay type: functional, cell-based; how it was run: as §2
U-937 [9] = experiment: Induction of apoptosis in human U937 cells assessed as early apoptotic cells at 3 uM after 18 hrs by annexinV-propidium iodide staining-based flow cytometric analysis (reference value: 4.3%); assay type: functional
[10] = biological target: RAC-alpha serine/threonine-protein kinase (Homo sapiens) (UniProt P31749); experiment: Inhibition of AKT1 at 10 uM
[11] = Induction of apoptosis in human M12 cells assessed as viable cells at 20 uM after 24 hrs by annexinV-propidium iodide staining-based flow cytometric analysis (reference value: 80.18%); assay type: functional; conditions: M12, 24 h, read-out: Activity
[12] = biological target: Aurora kinase A (Homo sapiens) (UniProt O14965); experiment: Inhibition of aurora A kinase at 10 uM
Aurora kinase A (Homo sapiens), sequence (O14965 whole entry): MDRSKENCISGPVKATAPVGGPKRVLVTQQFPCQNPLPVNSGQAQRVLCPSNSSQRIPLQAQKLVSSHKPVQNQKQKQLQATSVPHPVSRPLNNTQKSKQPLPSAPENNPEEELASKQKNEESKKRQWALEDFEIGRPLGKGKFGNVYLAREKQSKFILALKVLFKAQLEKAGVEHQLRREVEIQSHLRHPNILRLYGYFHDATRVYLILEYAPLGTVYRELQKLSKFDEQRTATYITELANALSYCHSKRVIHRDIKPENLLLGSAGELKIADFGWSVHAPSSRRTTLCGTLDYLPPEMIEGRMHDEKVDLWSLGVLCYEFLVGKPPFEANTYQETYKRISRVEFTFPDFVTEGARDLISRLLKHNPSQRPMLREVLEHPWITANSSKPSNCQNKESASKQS

U-937 [13] = experiment: Induction of apoptosis in human U937 cells assessed as early apoptotic cells at 10 uM after 18 hrs by annexinV-propidium iodide staining-based flow cytometric analysis (reference value: 4.3%); assay type: functional
U-937 [14] = experiment: Induction of apoptosis in human U937 cells assessed as early apoptotic cells at 10 uM after 3 hrs by annexinV-propidium iodide staining-based flow cytometric analysis (reference value: 2.8%); assay type: functional
U-937 [15] = experiment: Induction of apoptosis in human U937 cells assessed as necrotic cells at 10 uM after 6 hrs by annexinV-propidium iodide staining-based flow cytometric analysis (reference value: 1.2%); assay type: functional
[16] = biological target: Receptor-type tyrosine-protein kinase FLT3 (Homo sapiens) (UniProt P36888); experiment: Inhibition of FLT3 at 10 uM
Receptor-type tyrosine-protein kinase FLT3 (Homo sapiens), sequence (P36888 whole entry): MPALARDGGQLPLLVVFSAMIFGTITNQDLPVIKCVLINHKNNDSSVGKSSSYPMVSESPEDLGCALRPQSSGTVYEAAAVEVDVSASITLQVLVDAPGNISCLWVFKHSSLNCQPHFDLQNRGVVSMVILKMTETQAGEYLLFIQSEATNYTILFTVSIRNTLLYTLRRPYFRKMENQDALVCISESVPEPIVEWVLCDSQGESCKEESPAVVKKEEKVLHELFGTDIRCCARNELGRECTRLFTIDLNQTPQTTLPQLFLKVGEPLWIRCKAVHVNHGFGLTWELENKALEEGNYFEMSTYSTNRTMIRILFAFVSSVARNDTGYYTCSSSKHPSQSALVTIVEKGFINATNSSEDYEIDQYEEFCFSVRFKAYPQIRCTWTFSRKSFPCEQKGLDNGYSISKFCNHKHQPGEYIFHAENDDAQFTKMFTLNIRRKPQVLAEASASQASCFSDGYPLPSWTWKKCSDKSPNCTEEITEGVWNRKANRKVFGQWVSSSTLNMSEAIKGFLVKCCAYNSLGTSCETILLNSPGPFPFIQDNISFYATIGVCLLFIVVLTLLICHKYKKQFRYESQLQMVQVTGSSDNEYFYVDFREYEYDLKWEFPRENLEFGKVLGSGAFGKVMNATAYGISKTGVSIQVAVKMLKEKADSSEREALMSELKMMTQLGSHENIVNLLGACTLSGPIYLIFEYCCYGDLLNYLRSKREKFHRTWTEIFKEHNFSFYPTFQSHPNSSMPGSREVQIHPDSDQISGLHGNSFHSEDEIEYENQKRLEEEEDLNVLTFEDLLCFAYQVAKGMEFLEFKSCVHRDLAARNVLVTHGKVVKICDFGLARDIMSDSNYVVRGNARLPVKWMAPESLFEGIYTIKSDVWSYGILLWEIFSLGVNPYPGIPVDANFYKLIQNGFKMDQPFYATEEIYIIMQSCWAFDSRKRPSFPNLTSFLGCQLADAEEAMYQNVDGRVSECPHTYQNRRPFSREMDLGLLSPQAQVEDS

[17] = biological target: 5'-AMP-activated protein kinase catalytic subunit alpha-2 (Homo sapiens) (UniProt P54646); experiment: Activation of AMPK in human U937 cells assessed as increase in phosphorylated AMPK level at 1 to 10 uM after 1 hr by Western blot analysis; assay type: cell-based; conditions: U-937
How it was run: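 Cells at 5 × 10⁵/mL in growing medium, RPMI 1640 with 10% heat-inactivated FBS, 37 °C, 5% CO₂, exposed 1 h. Lysed by sonication in SDS sample buffer with protease inhibitors plus 1 mM orthovanadate and pyrophosphate, boiled 5 min. Immunoblot probed with rabbit polyclonal anti-phospho-AMPK (Thr172) 1:1000, HRP secondary, chemiluminescence. α-Tubulin reprobe as loading control. One of three independent experiments shown.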

DU-145 [18] = experiment: Growth inhibition of human DU145 cells after 24 hrs by MTS assay; assay type: functional, cell-based; how it was run: as §2
[19] = biological target: Phosphatidylinositol 4,5-bisphosphate 3-kinase catalytic subunit alpha isoform (Homo sapiens) (UniProt P42336); experiment: Inhibition of PI3Kalpha at 10 uM
Phosphatidylinositol 4,5-bisphosphate 3-kinase catalytic subunit alpha isoform (Homo sapiens), sequence (P42336 whole entry, canonical isoform): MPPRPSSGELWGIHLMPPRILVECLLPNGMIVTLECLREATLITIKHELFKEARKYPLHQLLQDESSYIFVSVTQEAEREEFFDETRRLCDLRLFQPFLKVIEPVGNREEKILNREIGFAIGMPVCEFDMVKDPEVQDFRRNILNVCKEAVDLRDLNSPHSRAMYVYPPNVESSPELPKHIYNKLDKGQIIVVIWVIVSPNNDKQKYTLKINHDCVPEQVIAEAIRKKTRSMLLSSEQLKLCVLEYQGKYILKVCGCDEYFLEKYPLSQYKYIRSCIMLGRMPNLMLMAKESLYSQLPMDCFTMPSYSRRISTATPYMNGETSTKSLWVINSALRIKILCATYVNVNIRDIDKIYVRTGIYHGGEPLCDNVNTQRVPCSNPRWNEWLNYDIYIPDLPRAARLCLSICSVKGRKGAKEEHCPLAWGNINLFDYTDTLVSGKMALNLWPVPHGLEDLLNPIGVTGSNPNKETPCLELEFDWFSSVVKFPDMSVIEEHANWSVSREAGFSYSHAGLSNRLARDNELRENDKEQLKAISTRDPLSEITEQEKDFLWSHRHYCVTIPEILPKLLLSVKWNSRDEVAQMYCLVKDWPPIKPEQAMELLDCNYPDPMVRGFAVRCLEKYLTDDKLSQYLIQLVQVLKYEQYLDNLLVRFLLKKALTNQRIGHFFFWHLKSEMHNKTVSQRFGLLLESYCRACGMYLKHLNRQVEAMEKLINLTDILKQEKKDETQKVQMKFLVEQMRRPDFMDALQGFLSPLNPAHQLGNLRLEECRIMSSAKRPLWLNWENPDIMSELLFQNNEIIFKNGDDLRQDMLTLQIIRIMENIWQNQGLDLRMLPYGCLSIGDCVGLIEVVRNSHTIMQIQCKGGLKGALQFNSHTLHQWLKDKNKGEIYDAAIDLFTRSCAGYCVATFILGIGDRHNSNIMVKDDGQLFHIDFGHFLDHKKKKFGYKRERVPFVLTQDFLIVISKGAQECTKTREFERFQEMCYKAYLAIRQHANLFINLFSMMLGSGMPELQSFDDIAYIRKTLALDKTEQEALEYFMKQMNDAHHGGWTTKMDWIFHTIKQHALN

U-937 [20] = experiment: Induction of apoptosis in human U937 cells assessed as late apoptotic cells at 10 uM after 18 hrs by annexinV-propidium iodide staining-based flow cytometric analysis (reference value: 7.8%); assay type: functional
U-937 [21] = experiment: Induction of apoptosis in human U937 cells assessed as late apoptotic cells at 10 uM after 3 hrs by annexinV-propidium iodide staining-based flow cytometric analysis (reference value: 8.6%); assay type: functional
[22] = biological target: Serine/threonine-protein kinase Chk2 (Homo sapiens) (UniProt O96017); experiment: Inhibition of CHK2 at 10 uM
Serine/threonine-protein kinase Chk2 (Homo sapiens), sequence (O96017 whole entry): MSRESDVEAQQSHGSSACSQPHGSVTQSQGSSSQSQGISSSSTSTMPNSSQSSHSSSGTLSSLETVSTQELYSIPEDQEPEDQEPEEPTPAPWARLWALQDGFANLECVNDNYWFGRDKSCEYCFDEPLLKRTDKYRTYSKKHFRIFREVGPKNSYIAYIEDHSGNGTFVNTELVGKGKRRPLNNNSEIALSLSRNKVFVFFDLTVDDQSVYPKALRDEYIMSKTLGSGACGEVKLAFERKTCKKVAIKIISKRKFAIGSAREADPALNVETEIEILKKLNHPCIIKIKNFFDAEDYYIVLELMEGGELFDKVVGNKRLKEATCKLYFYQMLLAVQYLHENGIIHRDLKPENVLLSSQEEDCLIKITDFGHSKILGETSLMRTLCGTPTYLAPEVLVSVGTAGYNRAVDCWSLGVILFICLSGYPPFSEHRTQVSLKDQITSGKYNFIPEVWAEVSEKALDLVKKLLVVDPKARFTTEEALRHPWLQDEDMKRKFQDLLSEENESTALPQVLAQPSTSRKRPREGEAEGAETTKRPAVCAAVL

[23] = biological target: MAP kinase-activated protein kinase 5 (Homo sapiens) (UniProt Q8IW41); experiment: Inhibition of PRAK at 10 uM
[24] = Inhibition of PKA at 10 uM
[25] = Inhibition of PKGa at 10 uM
U-937 [26] = experiment: Cell cycle arrest in human U937 cells assessed as decrease in G2/M-phase population at 10 uM after 24 hrs by propidium iodide staining-based flow cytometric analysis; assay type: functional; how it was run: as §1
U-937 [27] = experiment: Induction of apoptosis in human U937 cells assessed as necrotic cells at 3 uM after 18 hrs by annexinV-propidium iodide staining-based flow cytometric analysis (reference value: 0.7%); assay type: functional
[28] = biological target: Glycogen synthase kinase-3 beta (Homo sapiens) (UniProt P49841); experiment: Inhibition of GSK3-beta at 10 uM
Glycogen synthase kinase-3 beta (Homo sapiens), sequence (P49841 whole entry, looked up): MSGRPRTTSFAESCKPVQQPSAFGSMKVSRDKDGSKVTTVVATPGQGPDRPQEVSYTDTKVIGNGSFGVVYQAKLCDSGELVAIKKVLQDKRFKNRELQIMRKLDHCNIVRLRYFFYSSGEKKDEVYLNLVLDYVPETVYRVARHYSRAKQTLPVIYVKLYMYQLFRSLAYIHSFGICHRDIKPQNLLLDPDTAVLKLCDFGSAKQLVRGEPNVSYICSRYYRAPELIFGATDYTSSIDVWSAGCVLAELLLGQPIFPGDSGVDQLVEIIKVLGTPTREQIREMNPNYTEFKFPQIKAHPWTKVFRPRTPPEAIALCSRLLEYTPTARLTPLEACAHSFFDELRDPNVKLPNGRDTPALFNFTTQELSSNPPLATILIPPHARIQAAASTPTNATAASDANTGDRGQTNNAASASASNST

U-937 [29] = experiment: Induction of apoptosis in human U937 cells assessed as early apoptotic cells at 10 uM after 6 hrs by annexinV-propidium iodide staining-based flow cytometric analysis (reference value: 4.6%); assay type: functional
[30] = biological target: RAC-beta serine/threonine-protein kinase (Homo sapiens) (UniProt P31751); experiment: Inhibition of AKT2 at 10 uM
RAC-beta serine/threonine-protein kinase (Homo sapiens), sequence (P31751 whole entry): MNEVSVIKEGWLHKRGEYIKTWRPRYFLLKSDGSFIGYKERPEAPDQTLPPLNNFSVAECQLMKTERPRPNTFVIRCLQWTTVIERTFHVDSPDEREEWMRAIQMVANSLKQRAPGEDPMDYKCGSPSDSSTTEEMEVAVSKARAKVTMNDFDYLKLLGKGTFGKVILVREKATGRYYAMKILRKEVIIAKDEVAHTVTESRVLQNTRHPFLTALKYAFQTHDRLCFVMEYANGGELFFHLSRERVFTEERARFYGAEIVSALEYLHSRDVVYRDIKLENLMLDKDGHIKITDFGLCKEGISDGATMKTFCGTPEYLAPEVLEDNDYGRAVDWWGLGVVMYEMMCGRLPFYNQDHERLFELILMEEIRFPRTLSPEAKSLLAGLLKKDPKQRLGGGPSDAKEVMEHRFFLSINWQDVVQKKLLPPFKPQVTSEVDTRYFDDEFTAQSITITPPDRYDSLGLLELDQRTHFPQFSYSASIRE

[31] = Induction of apoptosis in human M12 cells assessed as necrotic cells at 20 uM after 24 hrs by annexinV-propidium iodide staining-based flow cytometric analysis (reference value: 1.7%); assay type: functional
[32] = biological target: Ribosomal protein S6 kinase alpha-1 (Homo sapiens) (UniProt Q15418); experiment: Inhibition of RSK1 at 10 uM
U-937 [33] = experiment: Inhibition of PI3K-mediated Akt phosphorylation in human U937 cells at 3 uM after 1 hr by Western blot analysis; assay type: cell-based

Which inhibition [1] does the source give for NCCN1C(=O)S/C(=C\CCC2CCCCC2)C1=O here?
The inhibition was -5%.

And the inhibition [2]?
The inhibition was “Active”.

And the Activity (U-937 [3])?
Its Activity is 2.1%.

What about the Activity (DU-145 [4]) of the same compound?
The Activity was 3.2%.

And the inhibition [5]?
Its inhibition is 3%.

And the inhibition [6]?
The inhibition was 2%.

And the Activity (U-937 [7])?
The Activity was 49.9%.

And the IC50 (U-937 [8])?
Its IC50 is 3.4 µM.

And the “growth inhibition (GI)” value (PC-3)?
The value was “Active”.

And the Activity (U-937 [9])?
The Activity was 3.5%.

What about the inhibition [10] of the same compound?
Its inhibition is 3%.

And the viability at 20 µM [11]?
The viability at 20 µM was 5.1%.

What about the inhibition [12] of the same compound?
Its inhibition is -4%.

And the Activity (U-937 [13])?
Its Activity is 15%.

And the Activity (U-937 [14])?
Its Activity is 23.8%.

What about the Activity (U-937 [15]) of the same compound?
The Activity was 1.4%.

And the inhibition [16]?
The inhibition was 38%.

And the Activity [17]?
Its Activity is “Active”.

And the “growth inhibition (GI)” value (DU-145 [18])?
Its value is “Active”.

And the inhibition [19]?
Its inhibition is 45%.

And the Activity (U-937 [20])?
Its Activity is 40.9%.

What about the Activity (U-937 [21]) of the same compound?
The Activity was 11%.

And the inhibition [22]?
Its inhibition is 8%.

And the inhibition [23]?
The inhibition was 4%.

What about the inhibition [24] of the same compound?
Its inhibition is -3%.

And the inhibition [25]?
The inhibition was -2%.

And the Activity (U-937 [26])?
The Activity was “Active”.

What about the Activity (U-937 [27]) of the same compound?
The Activity was 0.7%.

And the inhibition [28]?
Its inhibition is 0%.

What about the Activity (U-937 [29]) of the same compound?
Its Activity is 14.2%.

And the inhibition [30]?
The inhibition was 8%.

And the Activity [31]?
The Activity was 5.2%.

And the inhibition [32]?
The inhibition was 2%.

And the inhibition (U-937 [33])?
Its inhibition is “Active”.

Reference: ChEMBL document CHEMBL1926538, “3,5-Disubstituted-thiazolidine-2,4-dione analogs as anticancer agents: design, synthesis and biological characterization” (Eur J Med Chem, 2012)
